Data set [1] concerns MDCK cell monolayers. The settings on record: shown previously; cited from earlier work.
Data set [2] relates to intercellular junctions of Caco-2 cell monolayers. The data set can be described thus: Inhibition of intercellular junction resealing. Format: cell-based. The settings on record: for Activity in the resealing assay compared to either ADT6 or HAV6: conjugates with aminocaproic acid (cap) linker; for Inhibition of resealing (% TEER difference between 8- and 2-h time points) compared to blank: AP-BL sides of Caco-2 monolayers (Fig. 5); for Inhibition of resealing of intercellular junctions (TEER time course): 0.5 mM peptide, AP-BL sides, conditioned Caco-2 monolayers. In outline:
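Caco-2 cells were grown on 3 µm-pore Transwell inserts (50,000 cells/insert) and used on days 15–20. Initial TEER was taken after 1 h at 37 °C in HBSS pH 7.4 (10 mM Hepes, 1% glucose, 2.0 mM CaCl2). Cells were conditioned 2 h in calcium-free medium. Peptide (0.5 or 1.0 mM) in Ca-HBSS was added AP, BL or AP-BL, with blank and unrelated-peptide controls. TEER was read hourly, minus 90 Ω × cm2 background, in triplicate. Inhibition was the TEER change from 2 to 8 h.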

The subject of data set [3] is Caco-2 cell monolayers. The data set can be described thus: Peptide stability on Caco-2 cell monolayers. Format: in vitro ADME.
For data set [4], the system named is E-cadherin-mediated adhesion of Caco-2 cells. Conditions: shown previously; cited from earlier work.
Data set [5] shares this test system. The data set can be described thus: Homotypic adhesion of Caco-2 single cells to attached cells. Format: cell-based. Conditions: 250 µM peptide. The method in brief: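 Single Caco-2 cells were released by Ca2+/Mg2+-free EBSS (1 h, 37 °C) and labelled with BCECF-AM. They were added at 5 × 10^4 cells/well to Caco-2 monolayers pretreated 2 h at 37 °C in Ca2+-free EBSS (1 mM Mg2+, 0.1% BSA). Co-incubation with peptide was 2 h at 37 °C. Positive control was anti-E-cadherin antibody DECMA-1 at 1:100. Unbound cells were removed and attached cells lysed; fluorescence was read at ex 485/em 530 nm.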

The subject of data set [6] is blood brain barrier. Briefly: In situ rat brain perfusion, [3H. The data set is classed as in vivo. Conditions: 1.0 mM HAV6 first, then daunomycin with 500 µM verapamil; p < 0.001 (Fig. 3 E).
The subject of data set [7] is blood brain barrier. The data set can be described thus: In situ rat brain perfusion, 14C-mannitol permeation. Conditions: for Enhancement of 14C-mannitol permeation through the BBB compared to vehicle: 1.0 mM test substance pre-perfused 4 min at 10 ml/min, triplicate. Format: in vivo. The method in brief:
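Perfusion was 4 min with vehicle (0.5% Tween in sterile saline) or 1.0 or 0.5 mM peptide, then immediately 4 min with 14C-mannitol (10 µCi). Brain radioactivity was measured in triplicate, reported as mean ± SD, and compared with vehicle (p < 0.05).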

The subject of data set [8] is EC5 domain of E-cadherin. Conditions: cited from earlier work.

Consider twelve substances from paper PMC3078649 (Molecular pharmaceutics, 2010).

For Ac-ADTPPV-NH2 [ADT6], in data set [1], the “Enhancement of 14C-mannitol permeation through MDCK cell monolayers” value is “enhance ^14C-mannitol through MDCK cell monolayers”.
Turning to Ac-DTPPV-cap-SHAVSS-NH2, in data set [2], the “Activity in the resealing assay compared to either ADT6 or HAV6” value was “did not show any improved activity”.
Regarding “Ac-HSVSAS-NH2 [HAVscr, reference compound]”, in data set [2] (1.0 mM peptide), the “Inhibition of resealing (% TEER difference between 8- and 2-h time points) compared to blank” value is “could not suppress the resealing”.
Ac-LFSHAVSSNG-NH2 [HAV10] gave a Peptide concentration remaining in data set [3] (100 µM peptide, apical side of Caco-2 cell monolayers, 8 h incubation) of 80%. In addition, in data set [4], the “Inhibition of homotypic Caco-2 cell adhesion” value is “inhibit the homotypic Caco-2 cell adhesion”. The “Enhancement of 14C-mannitol permeation through MDCK cell monolayers” value in data set [1] is “enhance ^14C-mannitol through MDCK cell monolayers”. Also, in data set [2], the “Inhibition of resealing of intercellular junctions (TEER time course)” value is “not at 0.5 mM”.
Take Ac-NDDGGQFVVT-NH2 [BLG3]: the “Inhibition of resealing (% TEER difference between 8- and 2-h time points) compared to blank” value in data set [2] (1.0 mM peptide) was “could not inhibit the resealing”.
Take Ac-QDPELPDKNM-NH2 [BLG2]: the “Potency in blocking homotypic cell-cell adhesion relative to BLG1 and BLG4” value in data set [5] was “more potent”.
As to Ac-QGADTPPVGV-NH2 [ADT10], the “Enhancement of 14C-mannitol permeation through MDCK cell monolayers” value in data set [1] is reported as “enhance ^14C-mannitol through MDCK cell monolayers”. In data set [2], the “Inhibition of resealing of intercellular junctions (TEER time course)” value is reported as “still active”. In data set [2] (1.0 mM peptide), the “Inhibition of resealing (% TEER difference between 8- and 2-h time points) compared to blank” value is “significantly suppress the resealing”.
Regarding Ac-SHAVSS-NH2 [HAV6], the “Metabolic stability on Caco-2 cell monolayer” value in data set [3] (96-h incubation on Caco-2 cell monolayer) was “metabolically stable”. For the same substance, the “Amount of daunomycin in the brain compared to vehicle-treated BBB” value in data set [6] is on record as “tremendous increase”. The “Amount of mannitol delivered to the brain: lowering when HAV6 was lowered from 1.0 mM to 0.5 mM” value in data set [7] (0.5 mM versus 1.0 mM HAV6) came out at 40%. In addition, the “Enhancement of 14C-mannitol permeation through the BBB compared to vehicle” value in data set [7] is “significantly enhanced”. In addition, the “Binding to the expressed EC5 domain by NMR spectroscopy” value in data set [8] is “bind the expressed EC5 domain”.
For the substance Ac-SHAVSS-cap-ADTPPV-NH2, the “Activity in the resealing assay compared to either ADT6 or HAV6” value in data set [2] is given as “did not show any improved activity”.
As for “Ac-SSVAHS-NH2 [HAVrev, reference compound]”, the “Inhibition of resealing (% TEER difference between 8- and 2-h time points) compared to blank” value in data set [2] (1.0 mM peptide) was “could not suppress the resealing”.
For the substance Ac-TYRIWRDTAN-NH2 [BLG4], the “Rank of inhibitory activity in the resealing assay among BLG peptides” value in data set [2] (1.0 mM peptide, AP-BL sides (Fig. 5)) is recorded as “best inhibitory activity”. Besides, in data set [2] (1.0 mM peptide), the “Inhibition of resealing (% TEER difference between 8- and 2-h time points) compared to blank” value is reported as “significantly suppress the resealing”. In addition, in data set [8], the “Binding to the expressed EC5 domain by NMR spectroscopy” value was “bind the expressed EC5 domain”.
Take EATDSG [LABL6, reference compound]: the “Enhancement of 14C-mannitol permeation through the BBB compared to vehicle” value in data set [7] was “did not enhance”.
